Laboratory results reported in ChEMBL document CHEMBL1811802, “Synthesis and significant cytostatic activity of 7-hetaryl-7-deazaadenosines” (J Med Chem, 2011).
Active and inactive are the calls of the source. No cut-off for these calls is given here.

Columns and labels:
CCRF-CEM [1] = assay: Cytotoxicity against human CCRF-CEM cells after 3 days by XTT assay; assay type: functional, cell-based; settings: 72 h
How it was run: (§1)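 Suspension-grown cell lines, 3-day compound incubation; viability read by XTT metabolic assay; IC50 averaged from four independent experiments.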

[2] = Cytotoxicity against mouse P388D1 cells after 3 days by MTT assay; assay type: functional, cell-based; settings: P388D1, 72 h
HeLa = assay: Cytotoxicity against human HeLa cells after 3 days by MTT assay; assay type: functional, cell-based; settings: 72 h
K562 = assay: Cytotoxicity against human K562 cells after 3 days by MTT assay; assay type: functional, cell-based; settings: K562, 72 h
BJ = assay: Cytotoxicity against human BJ cells after 3 days by MTT assay; assay type: cell-based; settings: 72 h
[3] = Cytotoxicity against human HeLaS3 cells after 3 days by XTT assay; assay type: functional, cell-based; settings: HeLa S3, 72 h; how it was run: as §1
DU-145 = assay: Metabolic stability in human DU145 cells assessed as sodium ((2R,3S,4R,5R)-5-(4-amino-7H-pyrrolo[2,3-d]pyrimidin-7-yl)-3,4-dihydroxytetrahydrofuran-2-yl)methyl hydrogentriphosphate-NTP formation per million of cells at 10 uM after 6 hrs by LC/MS/MS analysis; assay type: ADME, cell-based; settings: du-145, 6 h
How it was run: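 Du145 seeded at 60% confluence in MEM/10% FBS; next day exposed to 10 μM compound for 6 or 24 h. Cells trypsinized, extracted in 70% MeOH, dried, resuspended in 1 mM ammonium phosphate pH 8.5. Nucleoside, NMP and NTP quantified by ion-pairing (dimethylhexylamine) LC/MS/MS against untreated-cell-extract standard curves; pmol per million cells.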

HT-29 = assay: Cytotoxicity against human HT-29 cells after 3 days by MTT assay; assay type: functional, cell-based; settings: HT-29, 72 h
MCF7 = assay: Cytotoxicity against human MCF7 cells after 3 days by MTT assay; assay type: functional, cell-based; settings: MCF7, 72 h
MAT-Ly-Lu = assay: Cytotoxicity against rat MAT-LyLu cells after 3 days by MTT assay; assay type: functional, cell-based; settings: 72 h
CCRF-CEM [4] = assay: Inhibition of DNA synthesis in human CCRF-CEM cells assessed as BrdU incorporation at 1 to 5 times GI50 after 1 hr by FACS analysis; assay type: functional, cell-based; settings: in the assay text read “at 5 times GI50 after longer incubation” for “at 1 to 5 times GI50 after 1 hr”
How it was run: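 CCRF-CEM cultured as for cell cycle (1× or 5× GIC50), pulsed with 10 μM BrdU for 30 min before harvest. Ethanol-fixed, DNA denatured in 2 M HCl, anti-BrdU then FITC secondary antibody, propidium iodide/RNase counterstain, flow cytometry at 488 nm.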

MT4 = assay: Cytostatic activity against human MT4 cells after 5 days by SRB assay; assay type: functional; settings: MT4, 120 h
BT-549 = assay: Cytotoxicity against human BT549 cells after 3 days by MTT assay; assay type: functional, cell-based; settings: BT-549, 72 h
HCT-116 [5] = assay: Cytostatic activity against human HCT116 cells after 5 days by SRB assay; assay type: functional; settings: HCT-116, 120 h
How it was run: (§2)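 Cells seeded per line density, overnight at 37 °C; day-zero plate TCA-fixed. 5-fold serial dilutions added, 5-day incubation; TCA fixation, 0.057% SRB in 1% acetic acid 30 min, dye dissolved in 10 mM Tris pH 10.5, A500. Growth relative to day-zero and untreated; GIC50 from sigmoidal dose–response fit; mean of two independent experiments.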

SK-OV-3 = assay: Cytotoxicity against human SKOV3 cells after 3 days by MTT assay; assay type: functional, cell-based; settings: SK-OV-3, 72 h
LNCaP = assay: Cytotoxicity against human LNCAP cells after 3 days by MTT assay; assay type: functional, cell-based; settings: 72 h
CT26 = assay: Cytotoxicity against mouse CT26 cells after 3 days by MTT assay; assay type: functional, cell-based; settings: CT26, 72 h
[6] = Cytotoxicity against human U87MG cells after 3 days by MTT assay; assay type: functional, cell-based, U-87MG ATCC; settings: U-87 MG, 72 h
L1210 = assay: Cytotoxicity against mouse L1210 cells after 3 days by MTT assay; assay type: functional, cell-based; settings: L1210, 72 h
HL-60 = assay: Cytotoxicity against human HL60 cells after 3 days by XTT assay; assay type: functional, cell-based; settings: HL-60, 72 h; how it was run: as §1
A549 = assay: Cytostatic activity against human A549 cells after 5 days by SRB assay; assay type: functional; settings: A549, 120 h; how it was run: as §2
HCT-116 [7] = assay: Cytotoxicity against human HCT116 cells after 3 days by MTT assay; assay type: functional, cell-based; settings: HCT-116, 72 h

## Nc1ncnc2c1c(-c1cccs1)cn2[C@@H]1O[C@H](CO)[C@@H](O)[C@H]1O
CCRF-CEM [1]
  IC50: 50 nM
[2]
  IC50: 28 nM
HeLa
  IC50: 33 nM
K562
  IC50: 25 nM
BJ
  IC50: 9850 nM
[3]
  IC50: 20 nM
DU-145
  Stability: 0.53 pmol
HT-29
  IC50: 96 nM
MCF7
  IC50: 528 nM
MAT-Ly-Lu
  IC50: 180 nM
CCRF-CEM [4]
  inhibition: Active
MT4
  GI50: 35 nM
BT-549
  IC50: 119 nM
HCT-116 [5]
  GI50: 2.6 nM
SK-OV-3
  IC50: > 10000 nM
LNCaP
  IC50: 18 nM
CT26
  IC50: 124 nM
[6]
  IC50: > 10000 nM
L1210
  IC50: 115 nM
HL-60
  IC50: 950 nM
A549
  GI50: 7 nM
HCT-116 [7]
  IC50: 60 nM
